# Experimental data: the M2OR odorant receptor database
# Molecular target: T1, OR52D1 (Homo sapiens) (UniProt Q9H346)
# T1 sequence (whole entry): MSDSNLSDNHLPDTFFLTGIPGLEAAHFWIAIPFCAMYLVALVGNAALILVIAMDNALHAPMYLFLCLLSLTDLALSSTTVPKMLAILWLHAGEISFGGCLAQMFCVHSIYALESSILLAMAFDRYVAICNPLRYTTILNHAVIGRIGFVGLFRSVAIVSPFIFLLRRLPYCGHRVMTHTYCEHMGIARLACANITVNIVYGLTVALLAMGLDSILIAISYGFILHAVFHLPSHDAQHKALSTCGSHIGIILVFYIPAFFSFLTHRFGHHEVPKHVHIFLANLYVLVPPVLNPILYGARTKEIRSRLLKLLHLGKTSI
# Conditions: stereoisomer not certain
# Procedure, shortened: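 Each receptor–molecule pair is labelled responsive or non-responsive (inactive) according to whether the original authors judged the measured signal statistically different from baseline. The data were taken from the main text and supplementary material of published papers and checked for typos and inconsistencies. Assay methods differed by source, with transient luciferase assays in mammalian cell lines being common.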
# 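Further: active if original authors judged signal statistically different from baseline.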
row,SMILES,odorant receptor agonist call
1,c1ccc2[nH]ccc2c1,inactive
2,CCCCCCO,inactive
3,CCCCCCCCCO,active
4,CC(=O)CCC=C(C)C,active
5,CCCCCCCC(C)=O,inactive
6,COc1ccccc1,active
7,Cc1cnccn1,inactive
8,CCCC(=O)SC,active
9,CC1CCC(C(C)C)C(=O)C1 (configuration not stated),inactive
10,CC(=O)OCCC(C)C,active
11,CCCCCCCCCC(=O)OCC,inactive
12,COc1nccnc1CC(C)C,active
13,CCCCCCCO,inactive
14,c1cscn1,active
15,CC(=O)C(C)O (configuration not stated),active
16,CCCCCCCCC(C)=O,active
17,CC=Cc1ccc(OC)cc1,active
18,CCCCCCC(C)O (configuration not stated),inactive
19,CC12CCC(CC1=O)C2(C)C (configuration not stated),inactive
20,CCCCCCCCC(=O)OCC,inactive
21,CCCCCCCCCCO,inactive
22,CCCCCCCCO,inactive
23,Cc1occc(=O)c1O,inactive
24,OCc1ccccc1,active
25,CCCCCCCCCCCC=O,inactive
26,CCCCCCC(=O)OC,active
27,CCCCCCCC(=O)[O-].[H+],active
